# Measurements of several laboratories.
# Each line is one published result; the experiments were not run side by side.
# Target: Serine/threonine-protein kinase Nek2 (NEK2, Homo sapiens, UniProt P51955)
# One construct used (P51955 1-445): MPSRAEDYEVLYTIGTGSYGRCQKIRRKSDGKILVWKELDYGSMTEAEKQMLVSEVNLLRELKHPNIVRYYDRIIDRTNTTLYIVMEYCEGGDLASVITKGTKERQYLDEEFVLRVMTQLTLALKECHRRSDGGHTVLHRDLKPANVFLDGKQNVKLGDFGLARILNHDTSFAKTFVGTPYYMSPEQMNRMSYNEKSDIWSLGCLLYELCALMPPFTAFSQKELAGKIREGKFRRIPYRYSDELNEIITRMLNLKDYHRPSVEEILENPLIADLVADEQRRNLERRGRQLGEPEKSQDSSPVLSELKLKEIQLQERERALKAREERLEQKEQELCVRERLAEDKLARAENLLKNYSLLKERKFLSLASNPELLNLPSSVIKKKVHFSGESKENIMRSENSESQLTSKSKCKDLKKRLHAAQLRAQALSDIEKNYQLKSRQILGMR
SMILES,read-out,technique,concentration,remaining binding
O=C(N[C@H]1CCCCC/C=C\C2C[C@@]2(C(=O)O)NC(=O)[C@@H]2C[C@@H](Oc3ccncc3)CN2C1=O)OC1CCCC1 (some centres unmarked),binding,competition with immobilised ligand,1 µM,94%
O=C(c1ccc(Nc2ncc(Cl)c(-c3ccc(Cl)s3)n2)cc1)N1CCC(N2CCCC2)CC1,binding,competition with immobilised ligand,1 µM,65%
COc1cnc(Nc2cccc(S(N)(=O)=O)c2)nc1N1CCN(c2ccccc2)CC1,binding,competition with immobilised ligand,1 µM,97%
O=C(c1ccc(Nc2nccc(-c3cc4ccccc4s3)n2)cc1)N1CCC(N2CCCC2)CC1,binding,competition with immobilised ligand,1 µM,95%
C[C@@H]1CCN(c2nccc(-c3cnn4ncccc34)n2)C1,binding,,1 µM,87%
O=C(NCCCN1CCOCC1)c1ccc(Nc2nccc(-c3cc4ccccc4s3)n2)cc1,binding,competition with immobilised ligand,1 µM,94%
Nc1ncc2c(n1)-c1c([nH]c3ccc(C#CC4CC4)cc13)CCCC2,binding,competition with immobilised ligand,1 µM,87%
NS(=O)(=O)c1cc(NC(=O)C2(c3ccccc3Cl)CC2)ccc1Oc1cccc(Cl)c1,cell-free assay,competition with immobilised ligand,1 µM,86%
COc1cnc(Nc2cccc(S(N)(=O)=O)c2)nc1N1CCN(c2ccccc2)C(=O)C1,binding,competition with immobilised ligand,1 µM,98%
c1cnn2ncc(-c3ccnc(N4CCC45COC5)n3)c2c1,binding,,1 µM,95%
O=C(NCC1CCOCC1)c1n[nH]cc1NC(=O)c1c(F)cccc1F,binding,competition with immobilised ligand,1 µM,87%
CCN1CCN(Cc2ccc(C(=O)Nc3ccc(C)c(Oc4ccc5c(c4)CC(=O)N5)c3)cc2C(F)(F)F)CC1,binding,competition with immobilised ligand,1 µM,100%
CCCCN(CCCC)C(=O)CN1C[C@@H](c2cc(OC)c3c(c2)OCO3)[C@H](C(=O)O)[C@H]1CC(C)(C)CCC,cell-free assay,competition with immobilised ligand,1 µM,98.7%
N[C@H]1CCN(c2nccc(-c3cnn4ncccc34)n2)C1,binding,,1 µM,100%
O=C(Nc1cccnn1)N1CC(C/C=C/c2cncc(Oc3ccc(C(F)(F)F)cn3)n2)C1,cell-free assay,competition with immobilised ligand,1 µM,100%
CN(CCCC(F)(F)F)c1nccc(-c2cnn3ncccc23)n1,binding,,1 µM,100%
C[C@H](c1ccnc(Nc2nc3ccc(-c4cc(N(C)C)ncn4)cc3[nH]2)c1)N1CCN(C(=O)CC(F)(F)F)CC1,cell-free assay,competition with immobilised ligand,0.1 µM,100%
C[C@@H](c1ccc(-n2cnc3c(N)ncnc32)cc1)N1CCc2nn(C)c(Cc3ccccc3)c2C1=O,binding,competition with immobilised ligand,0.1 µM,89%
CNC(=O)Nc1ccc2c(c1)[C@@]1(CC2)OC(=O)N(CC(=O)N(Cc2ccc(F)cc2)[C@@H](C)C(F)(F)F)C1=O,cell-free assay,competition with immobilised ligand,1 µM,100%
COc1ccnn2ncc(-c3ccnc(N(C)C)n3)c12,binding,,1 µM,92%
